Shown are actives, neighbours in structure and some others; about 0.72% of the full set was active somewhere.
hIAP act: human IAP activation. purified human IAP, CDP-Star luminescence, 30 min; hits give high values; 1 = vehicle-only enzyme, 0 = enzyme-free background. activation factor at 10 µM. 330,000 compounds, 0.16% hits;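 active = activation factor of the enzyme at least 2-fold when tested at 20 µM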
Target sequence (P09923 whole entry, looked up): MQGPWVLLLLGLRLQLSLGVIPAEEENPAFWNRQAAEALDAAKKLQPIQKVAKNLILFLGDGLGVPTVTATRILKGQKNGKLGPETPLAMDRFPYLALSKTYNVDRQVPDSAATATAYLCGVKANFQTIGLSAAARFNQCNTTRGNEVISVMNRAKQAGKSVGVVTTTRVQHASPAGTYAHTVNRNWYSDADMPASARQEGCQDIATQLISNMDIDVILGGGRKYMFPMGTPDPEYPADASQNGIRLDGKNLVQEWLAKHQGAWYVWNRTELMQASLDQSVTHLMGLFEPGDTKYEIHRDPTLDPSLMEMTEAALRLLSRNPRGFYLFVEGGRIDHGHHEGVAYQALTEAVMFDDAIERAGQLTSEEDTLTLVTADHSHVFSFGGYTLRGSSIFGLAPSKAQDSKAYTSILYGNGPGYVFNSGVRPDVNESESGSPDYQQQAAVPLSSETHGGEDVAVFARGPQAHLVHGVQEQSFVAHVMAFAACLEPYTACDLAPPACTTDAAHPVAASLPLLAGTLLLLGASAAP
mIAP block: mouse IAP inhibition. purified mouse IAP, CDP-Star luminescence, 30 min. inhibition, % at 10 µM. 330,000 compounds, 0.2% hits. AID 2806;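 active = inhibition of at least 40% at 10 µM in the primary screen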;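 also: plate controls were DMSO with enzyme for no effect and no enzyme wells for full effect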
bIAP act: intestinal alkaline phosphatase (bovine) activation; purified bovine IAP, CDP-star luminescence, 30 min; hits give high values; fold of DMSO-control signal, blank-subtracted; activation factor at 20 µM; 200,000 compounds, 0.17% hits; AID 1016;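 active = activation factor of 2 or more at 20 µM, a signal rise over negative controls twice the positive control's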
bIAP inhibitor: intestinal alkaline phosphatase (bovine) inhibition; purified bovine IAP, CDP-star luminescence, 30 min; inhibition, % at 20 µM; 190,000 tested, under 10 active; AID 1019;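 active = over 50% inhibition of intestinal alkaline phosphatase at 20 µM in the single-dose screen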
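System: Purified bovine intestinal alkaline phosphatase (IAP) enzyme | Input: IAP diluted 1/65,000,000 in the well | Also added: CDP-star chemiluminescent phosphatase substrate, 30 µM final | Dosing: 20 µM single dose | Times: Enzyme reaction for 30 min at room temperature | Detection: Luminescence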
mIAP act: mouse IAP activation; muIAP, CDP-Star luminescence, 30 min; hits give high values; 1 = vehicle-only enzyme signal, 0 = enzyme-free wells; activation factor at 10 µM; 330,000 compounds, 0.24% hits;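 active = activation factor of at least 2 at 20 µM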
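System: Mouse IAP enzyme | Also added: CDP-Star substrate | Dosing: Compounds dispensed in DMSO | Schedule: 30 min enzyme-substrate-compound incubation at room temperature | Technique: Chemiluminescence readout | Control set: DMSO-only wells and no-enzyme negative control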
hIAP block: human IAP inhibition; P09923; purified IAP, CDP-Star luminescence, 30 min; inhibition, % at 10 µM; 330,000 compounds, 0.12% hits;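 active = inhibition reaching a set limit with compound at 10 µM in the primary screen, cut at about 35% in these data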;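 also: plate controls were DMSO wells with enzyme for no effect and no-enzyme buffer wells for full effect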
mIAP inh confirm: mouse IAP inhibition confirmation; shares compounds with mIAP block; purified mouse IAP, CDP-Star luminescence, 30 min; inhibition, % at 10 µM; 11,000 compounds, 4.7% hits; AID 434971;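 active = inhibition of at least 40% at 10 µM in either of the two replicates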;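 also: plate controls were DMSO wells with enzyme for no effect and buffer wells lacking enzyme for full effect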
* marks the source's active call; other numbers are inactive results; . = no result given.

SMILES	hIAP act	mIAP block	bIAP act	bIAP inhibitor	mIAP act	hIAP block	mIAP inh confirm
C=CCn1c(=O)/c(=C\c2ccccn2)s/c1=C(/C#N)C(=O)NCC1CCCO1 (stereo unspecified)	0.924	7.0	1.1	-6.0	0.93	7.6	.
CC(C)(C)c1ccc(O)c(N=Cc2cc3c(cc2[N+](=O)[O-])OCO3)c1	0.928	41.8*	.	.	0.582	7.2	49.2*
CCOC(=O)Cc1csc(NC(=O)Cn2c(=O)oc3ccccc32)n1	1.1	-4.7	.	.	1.05	-10.1	.
Cc1cc(NS(=O)(=O)c2ccc(Nc3nc(-c4ccc(C)c(C)c4)cs3)cc2)no1	0.99	1.1	0.3	.	0.989	1.0	.
CC1(C)NC(=O)N(CCC(=O)Nc2cc(C(F)(F)F)ccc2Cl)C1=O	1.14	-1.3	.	.	1.01	-13.5	.
CN(C)C(=O)c1ccc(NC(=O)c2ccccc2SCC(=O)N2CCCC2)cc1	0.994	-3.7	.	.	1.04	0.6	.
CSCCC(NC(=O)c1ccco1)C(=O)N1CCN(C(c2ccccc2)c2ccccc2)CC1 (stereo unspecified)	1.01	7.6	.	.	0.924	-1.5	.
O=C(O)CC(CCc1ccccc1)OC1OC(CO)C(O)C(O)C1O (stereo unspecified)	0.999	76.2*	.	.	0.238	0.1	79.7*
O=c1cc(-c2ccc(O)cc2)oc2c(O)c(O)c(O)c(O)c12	0.972	66.2*	.	.	0.338	2.8	66.7*
